# In PubChem BioAssay AID651572 (The Scripps Research Institute Molecular Screening Center, 2012):
# Values joined by “and” are separate entries in the source; they are usually repeats but may differ in a detail not shown here. Equal entries are not always repeated. Among all 360,000 compounds or so, about 950 (0.26%) were called active.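 How the source made its calls: active means inhibition above a per-plate limit, mean inhibition of low control wells plus 3 SD (cut at about 25% in these data); inactive means the rest.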 Shown is part of a subset that was picked to be rich in actives. Some compounds were tested as several samples or in several runs, with calls that do not always agree.
# Molecular target: ADP-ribosylation factor GTPase-activating protein 1 (Rattus norvegicus) (UniProt Q62848)
# Sequence (Q62848 1-136 limits assumed): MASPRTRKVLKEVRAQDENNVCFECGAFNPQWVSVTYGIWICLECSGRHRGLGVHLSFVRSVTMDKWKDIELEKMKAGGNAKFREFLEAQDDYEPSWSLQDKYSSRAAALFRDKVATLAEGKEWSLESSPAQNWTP
# Assay: inhibitors of rat ARFGAP1 GAP activity, primary screen, biochemical, fluorescence polarization, GDP tracer (AID 651572);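 further: 0% = DMSO wells with enzyme and 100% = wells lacking Arfgap1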
# Details: Arfgap1-stimulated ARF1 GTP hydrolysis, GDP FP detection; at 16.5 µM; stronger effect = higher value
# Procedure, shortened: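 system = rat Arfgap1 catalytic domain, aa 1-136 | technique = FP, GDP Alexa 633 tracer displaced from anti-GDP antibody, 620/688 nm | compound = one concentration, 16.5 µM, DMSO 1.26% | medium = HEPES-based buffer, pH 7.5 | timing = compound-enzyme preincubation 20 min, reaction 120 min, detection 60 min, 25 °C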
row,SMILES,inhibition
1,O=C(CCc1ccccc1)Nc1ncc([N+](=O)[O-])s1,29% (active)
2,O=C(NCc1ccccc1)c1ccc(CNc2c(N3CCCC3)c(=O)c2=O)cc1,-4.58% (inactive)
3,COc1ccc(Cl)cc1NC(=O)Cn1nc(-c2ccc(C)cc2)n(C)c1=S,41.6% (active)
4,COc1ccc(/C=C2\SC(=S)N(CCCC(=O)NC3CCCC3)C2=O)cc1OC,25.1% (active)
5,CC(C)(C)NC(=O)CSc1nnc(NC(=O)CCc2ccccc2)s1,0.73% (inactive)
6,C[C@H]1[C@H](c2ccccc2)Oc2cc(Br)ccc2S(=O)(=O)N1Cc1cccc(F)c1,-1.97% (inactive)
7,COC(=O)[C@]12C[C@H](CC(=O)NCCCCc3ccccc3)C(=O)N(Cc3ccc4c(c3)OCO4)C1=C[C@H](C(C)(C)C)O[C@@H]2C,2.49% (inactive)
8,CCN(CC)c1ccc(NC(=O)CN2CCN(c3ccccn3)CC2)cc1,45.5% (active)
9,CN1CCCCC(NC(=O)C(C)(C)C)C1=O (centres undefined),-2.4% (inactive)
10,COc1ccc(-c2ccc3c(n2)CCCN3S(=O)(=O)c2ccc(C)cc2)cc1,-4.31% (inactive)
11,CCSc1ccccc1C(=O)NCc1ccc(OC)cc1,-5.39% (inactive)
12,COc1ccc(-c2cc3nc(NCCOc4ccccc4)ccn3n2)cc1,22.7% (inactive)
13,CCC(=O)Nc1ccc2c(c1)nc(CCN1CCN(c3ccccn3)CC1)n2C,-11.6% (inactive)
14,Cc1cc(S(=O)(=O)N2CCOCC2)ccc1OCC(=O)Nc1cccc(C(F)(F)F)c1,2.22% (inactive)
15,COc1cc(C2C(C(=O)c3ccco3)=C(O)C(=O)N2c2cc(C)on2)ccc1OCc1ccccc1 (centres undefined),-0.46% (inactive)
16,C=CCSc1nnc(N2C(=O)C(O)=C(C(=O)c3ccco3)C2c2ccc(F)cc2)s1 (centres undefined),-2.87% (inactive)
17,COc1ccc(Cl)cc1NC(=O)CN1CCN(C(=O)N2CCOCC2)CC1,15% (inactive)
18,CC(C)c1ccc(/C=C/C(=O)NCCCN2CCOCC2)cc1,-5.51% (inactive)
19,CCOC(=O)N1CCN(C(=O)C[C@H]2C[C@@]3(C(=O)OC)C(=C[C@H](C4CCCC4)O[C@@H]3C)N(Cc3ccccc3)C2=O)CC1,-0.91% (inactive)
20,O=c1[nH]c(-c2ccccc2)cn1C1CCN(Cc2ccc(-c3nc4ccc(F)cc4nc3-c3ccccc3)cc2)CC1,6.41% (inactive)
21,C=CCN1C(=O)N(Cc2ccccc2)c2ccccc2S1(=O)=O,-1.51% (inactive)
22,COc1ccc(S(=O)(=O)Nc2ccc3c(c2)C(=O)N([C@H](C)CO)C[C@H](C)[C@@H](CN(C)C)OCCCC[C@H](C)O3)cc1,1.2% (inactive)
23,COCCNC(=S)N(C)[C@H]1C[C@H]2c3[nH]c4ccccc4c3CCN2C[C@H]1[C@H](C)O,8.23% (inactive)
24,CCNS(=O)(=O)c1ccc(NC(=O)Nc2cccc(C(F)(F)F)c2)cc1,28.9% (active)
25,COc1ccc(CNC(=O)C2CCN(C(=O)c3ccccc3)CC2)cc1,-4.15% (inactive)

row,SMILES,inhibition
1,CCOC(=O)C1CCN(C(c2cc3cc(C)cc(C)c3[nH]c2=O)c2nnnn2C2CCCCC2)CC1 (centres undefined),38.1% (active)
2,Cn1c(=O)[nH]c(=O)c2c1nc(N1CCN(CCO)CC1)n2CCSc1nc2ccccc2s1,38.1% (active)
3,CCOC(=O)/C=C/c1ccccc1O,1.41% (inactive)
4,Brc1ccc(COCCc2cn(Cc3ccccc3)c3ccccc23)cc1,10.9% (inactive)
5,Cc1nc(NC(=O)C(C)(C)C)sc1[N+](=O)[O-],-3.35% (inactive)
6,CC(C)(C)C(c1nc2ccccc2[nH]1)n1c(Cc2csc3ccccc23)nc2ccccc21 (centres undefined),0.81% (inactive)
7,COCCCNC(=O)C[C@H]1C[C@@]2(C(=O)OC)C(=C[C@H](C(C)(C)C)O[C@@H]2C)N(Cc2ccc3c(c2)OCO3)C1=O,2.5% (inactive)
8,COc1cccc(-c2cc(CNC(=O)[C@@H](Cc3ccccc3)NC(=O)[C@H]3O[C@@H](n4cnc(C(N)=O)n4)[C@H](O)[C@@H]3O)no2)c1,-9.08% (inactive)
9,CCCN(CC(=O)Nc1ccccc1C)C(=O)c1ccc2[nH]c3c(c2c1)CC(C)CC3 (centres undefined),11.3% (inactive)
10,COC(=O)[C@]1(Cc2ccccc2)NC=C(C(=O)c2ccccc2)[C@@H]1c1cccc(OC)c1,1.68% (inactive)
11,Cc1noc(C)c1NC(=O)Nc1ccc2c(c1)C(=O)N([C@H](C)CO)C[C@H](C)[C@H](CN(C)Cc1ccncc1)OCCCC[C@@H](C)O2,7.37% (inactive)
12,C#C[C@]1(O)CC[C@H]2[C@@H]3CCC4=CC(=O)CC[C@@H]4[C@H]3CC[C@@]21CC,-2.58% (inactive) and 25.1% (active)
13,Cc1cc(Br)cn2c(Cc3ccccc3C(F)(F)F)c(-c3ccc(C#N)cc3)nc12,-8.18% (inactive)
14,COC(=O)C1=C(C)N(Cc2ccc(F)cc2)C(=S)NC1c1cccc(Cl)c1 (centres undefined),0.22% (inactive)
15,Nc1ncnc2c1ncn2[C@@H]1O[C@H](C(=O)N[C@@H](CCc2ccccc2)C(=O)N2CCCN(Cc3cccs3)CC2)[C@@H](O)[C@H]1O,-6.61% (inactive)
16,Fc1ccc(-c2ccc(-c3nn4c(-c5ccco5)nnc4s3)o2)cc1,3.63% (inactive)
17,COc1ccc(NC(=S)NCc2cccs2)c(OC)c1,7.24% (inactive)
18,C[C@@H]1CN([C@H](C)CO)C(=O)CCCn2cc(nn2)CO[C@H]1CN(C)C(=O)Nc1ccc(N2CCCCC2)cc1,-7.3% (inactive)
19,Cc1cccc(OCC(O)CN2CCN(S(=O)(=O)c3ccc(C)cc3C)CC2)c1 (centres undefined),10.2% (inactive)
20,COc1ccc(C(CNC(=O)c2ccc(S(=O)(=O)Nc3ccccc3C)cc2)N2CCOCC2)cc1 (centres undefined),-2.87% (inactive)
21,CC1CCN(S(=O)(=O)c2ccc3[nH]c(=O)ccc3c2)CC1,-6.93% (inactive)
22,COC(=O)c1ccc(CN2C(=O)[C@]3(OCCC=C[C@H]3C)c3c(Br)cccc32)cc1,13.2% (inactive)
23,OC(c1ccccc1)(c1ccccc1)C1CCN(CCCOc2ccc(-c3ccsc3)cc2)CC1,15.6% (inactive)
24,CCNS(=O)(=O)c1ccc(NC(=O)c2cncc(Br)c2)cc1,-3.5% (inactive)
